This is an account of results in publication PMC12580983 (RSC Advances, 2025).

Assay [1] has as its system P. falciparum (Pf3D7). The assay is described as follows: Parasitemia and suppression of Pf3D7 culture after 72 h of treatment. The assay is classed as cell-based, Plasmodium falciparum. To be noted: for percentage suppression of parasitemia: concentration not given.
A further assay concerns A549 cells. The assay is described as follows: MTT cell viability assay, A549. The assay is classed as cell-based, Human. To be noted: IC50 Vero cells / IC50 A549 cells. On the technique in general: Tetrazolium dyes change colour on reduction, which living cells bring about.
In assay [2] the test system is P. falciparum (Pf3D7). Kind of assay: SYBR green I fluorescence antiplasmodial assay. The assay is classed as cell-based, Plasmodium falciparum. To be noted: for selectivity index (SI) towards Pf3D7: antimalarial selectivity, way of calculation not stated. In short, it runs like this:
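Chloroquine-sensitive P. falciparum 3D7 was grown in O+ human erythrocytes (4% haematocrit) in RPMI 1640 with 25 mM HEPES and 0.5% Albumax I, at 37 °C under 5% O2/5% CO2/90% N2. Sorbitol-synchronised rings (2% haematocrit, 1% parasitaemia) got increasing concentrations in water. SYBR Green I was read after 0.08% Triton X-100, 1 h at 37 °C in the dark (ex 485/em 530 nm), chloroquine-well counts subtracted. IC50 came from dose–response curves.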

In brackets after ≈: the same amount, converted by molar mass.

As for `C/C(=N/NC(=O)c1cn(-c2ccccc2)nc1-c1ccc(F)cc1)c1c(O)cc(C)oc1=O` [3a, (Z)-3-(4-fluorophenyl)-N′-(1-(4-hydroxy-6-methyl-2-oxo-2H-pyran-3-yl)ethylidene)-1-phenyl-1H-pyrazole-4-carbohydrazide], in the assay on P. falciparum (Pf3D7) [1] (12.5 μg mL^−1, 72 h), the “% Parasitemia” value is listed as 93.33% and the “% Suppression” value was 6.67%. The “% Parasitemia” value in the assay with P. falciparum (Pf3D7) [1] (100 μg mL^−1, 72 h) came to 2.95%. The “percentage suppression of parasitemia” value in the assay with P. falciparum (Pf3D7) [1] is on record as 97%. For the same molecule, the “Selectivity Index (SI)” value in the assay on A549 cells was found to be 2.78.

On to `C/C(=N/NC(=O)c1cn(-c2ccccc2)nc1-c1ccc(Cl)cc1)c1c(O)cc(C)oc1=O` [3b, (Z)-3-(4-chlorophenyl)-N′-(1-(4-hydroxy-6-methyl-2-oxo-2H-pyran-3-yl)ethylidene)-1-phenyl-1H-pyrazole-4-carbohydrazide], for which the “% Parasitemia” value worked out at 68.38% in the assay on P. falciparum (Pf3D7) [1] (12.5 μg mL^−1, 72 h) and 62.57% with P. falciparum (Pf3D7) [1] (100 μg mL^−1, 72 h). In addition, the “% Suppression” value with P. falciparum (Pf3D7) [1] (12.5 μg mL^−1, 72 h) is reported as 31.62%; in the assay with P. falciparum (Pf3D7) [1] (100 μg mL^−1, 72 h), 37.43%. Besides, the “Selectivity Index (SI)” value in the assay with A549 cells turned out to be 3.25.

For `C/C(=N/NC(=O)c1cn(-c2ccccc2)nc1-c1ccc(Br)cc1)c1c(O)cc(C)oc1=O` [3c, (Z)-3-(4-bromophenyl)-N′-(1-(4-hydroxy-6-methyl-2-oxo-2H-pyran-3-yl)ethylidene)-1-phenyl-1H-pyrazole-4-carbohydrazide], in the assay on P. falciparum (Pf3D7) [1] (12.5 μg mL^−1, 72 h), the “% Parasitemia” value was found to be 52.90% and the “% Suppression” value stood at 47.10%. In the assay on P. falciparum (Pf3D7) [1] (100 μg mL^−1, 72 h), the “% Parasitemia” value is reported as 5.81% and the “% Suppression” value is 94.19%.

As to `C/C(=N/NC(=O)c1cn(-c2ccccc2)nc1-c1ccc(C)cc1)c1c(O)cc(C)oc1=O` [3d, (Z)-3-(4-methylphenyl)-N′-(1-(4-hydroxy-6-methyl-2-oxo-2H-pyran-3-yl)ethylidene)-1-phenyl-1H-pyrazole-4-carbohydrazide], in the assay on P. falciparum (Pf3D7) [2] (Plasmodium falciparum, 72 h, read-out: IC50 µM Pf3D7), the IC50 turned out to be 5.2 µg/mL (≈ 11.8 µM). In addition, the “selectivity index (SI) towards Pf3D7” value in the assay with P. falciparum (Pf3D7) [2] was 18.38. In the assay with P. falciparum (Pf3D7) [1] (12.5 μg mL^−1, 72 h), the “% Parasitemia” value is 42.19% and the “% Suppression” value came out at 57.81%. Also, the “% Parasitemia” value in the assay with P. falciparum (Pf3D7) [1] (100 μg mL^−1, 72 h) was found to be 2.47%. The “percentage suppression of parasitemia” value in the assay on P. falciparum (Pf3D7) [1] was 97%.

Regarding `C/C(=N/NC(=O)c1cn(-c2ccccc2)nc1-c1ccccc1)c1c(O)cc(C)oc1=O` [3e, (Z)-N′-(1-(4-hydroxy-6-methyl-2-oxo-2H-pyran-3-yl)ethylidene)-1,3-diphenyl-1H-pyrazole-4-carbohydrazide], the “selectivity index (SI) towards Pf3D7” value in the assay with P. falciparum (Pf3D7) [2] is given as 9.48. Moreover, in the assay with P. falciparum (Pf3D7) [1] (12.5 μg mL^−1, 72 h), the “% Parasitemia” value is 73.81% and the “% Suppression” value worked out at 26.19%. In addition, in the assay on P. falciparum (Pf3D7) [1] (100 μg mL^−1, 72 h), the “% Parasitemia” value was determined as 37.62% and the “% Suppression” value stood at 62.38%. In addition, in the assay with A549 cells, the “Selectivity Index (SI)” value is on record as 4.56.

On to `CCN(CC)CCCC(C)Nc1ccnc2cc(Cl)ccc12` (stereo not drawn) [CQ, Chloroquine, reference compound], for which, in the assay with P. falciparum (Pf3D7) [1] (12.5 μg mL^−1, 72 h), the “% Parasitemia” value was determined as 0.95% and the “% Suppression” value stood at 99.05%. For the same molecule, in the assay with P. falciparum (Pf3D7) [1] (100 μg mL^−1, 72 h), the “% Parasitemia” value was 0.95% and the “% Suppression” value worked out at 99.05%.

Turning to `N.N.O=C([O-])C1(C(=O)[O-])CCC1.[Pt+2]` [Carboplatin, reference compound], the “Selectivity Index (SI)” value with A549 cells was determined as 2.57.

On to `N.N.[Cl][Pt][Cl]` [Cisplatin, reference compound], for which the “Selectivity Index (SI)” value in the assay with A549 cells was found to be 1.35.

In the case of `C[C@@H]1C[C@H]2[C@@H]3CCC4=CC(=O)C=C[C@]4(C)[C@@]3(F)[C@@H](O)C[C@]2(C)[C@@]1(O)C(=O)CO` [Dexamethasone, reference compound], the “Selectivity Index (SI)” value in the assay on A549 cells came to 0.23.

The term IC50 denotes the concentration that inhibits the measured activity by half.
